Test [1] addresses T1, Kv4.2 K318R mutant channels (co-injected with KChIP1b) (Rattus norvegicus, UniProt Q63881, K318R).
T1 sequence (Q63881 1-630 K318R): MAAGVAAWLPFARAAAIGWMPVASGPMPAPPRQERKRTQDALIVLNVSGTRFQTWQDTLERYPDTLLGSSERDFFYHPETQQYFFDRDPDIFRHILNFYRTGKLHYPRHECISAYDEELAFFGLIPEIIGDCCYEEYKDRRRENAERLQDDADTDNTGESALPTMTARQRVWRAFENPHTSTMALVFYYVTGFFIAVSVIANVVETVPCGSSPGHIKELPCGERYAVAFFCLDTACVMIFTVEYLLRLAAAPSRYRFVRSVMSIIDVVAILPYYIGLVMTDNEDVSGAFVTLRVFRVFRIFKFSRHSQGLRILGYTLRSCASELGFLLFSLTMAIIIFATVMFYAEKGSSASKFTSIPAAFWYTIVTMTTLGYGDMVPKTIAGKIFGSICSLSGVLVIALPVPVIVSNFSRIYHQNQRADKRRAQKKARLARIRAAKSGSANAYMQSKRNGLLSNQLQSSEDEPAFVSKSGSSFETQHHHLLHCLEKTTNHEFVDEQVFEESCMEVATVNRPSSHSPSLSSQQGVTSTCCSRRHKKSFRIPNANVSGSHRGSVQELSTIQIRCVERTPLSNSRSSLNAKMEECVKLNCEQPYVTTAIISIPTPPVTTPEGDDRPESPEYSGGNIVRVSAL
Nature of the test: Two-electrode voltage clamp, K318R mutant Kv4.2/KChIP1b in Xenopus oocytes. It counts as cell-based. Conditions: 10 µM AA, 10 min. Summed up:
(§1)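 Rat Kv4.2 (WT or QuikChange mutant) RNA co-injected equimolar with KChIP1b, 5–10 ng/oocyte, into Xenopus oocytes held 1–5 d at 17–19 °C. Two-electrode voltage clamp at room temperature in perfused Na/K methanesulfonate HEPES saline, pH 7.4–7.5, with P/−4 or P/−6 leak subtraction. Peak current at +40 mV (from −90 mV) after 10 min of 10 μM AA is expressed relative to pre-AA current. Mean ± SE, n = cells.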
A general note: Two-electrode voltage clamp is typically applied to oocytes expressing channels or transporters.

Test [2] deals with group of mutant Kv4.2 channels (V261F, K318Q, V261F/K318Q). The test can be described thus: Two-electrode voltage clamp, grouped mutant Kv4.2 channels. Conditions: 10 µM AA. The test is classed as cell-based, rat. The method in brief: (§2)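 Xenopus oocytes co-expressing rat Kv4.2 (WT or mutant) with equimolar KChIP1b were recorded by two-electrode voltage clamp at room temperature. Peak conductance was calculated as G = I/(Vm − Vh), with Vh = −100 mV, and normalized to each cell's Gmax. It was plotted against step potential without and with 10 μM AA and fit to a first-order Boltzmann function to give V1/2 and slope.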

In test [3] the target is T2, Kv4.2 G314F mutant channels (co-injected with KChIP1b) (Rattus norvegicus, UniProt Q63881, G314F).
T2 sequence (Q63881 1-630 G314F): T1 sequence (Q63881 1-630 K318R) with G314F, R318K
Nature of the test: Two-electrode voltage clamp, G314F mutant Kv4.2/KChIP1b in Xenopus oocytes. The test is classed as cell-based. Conditions: read-out: inhibition of the peak K+ current. Summed up:
as §1

The target of test [4] is T3, Kv4.2 V261F/K318Q double mutant channels (co-injected with KChIP1b) (Rattus norvegicus, UniProt Q63881, K318Q/V261F).
T3 sequence (Q63881 1-630 V261F/K318Q): T1 sequence (Q63881 1-630 K318R) with V261F, R318Q
The test is classed as cell-based. Summed up:
as §2

The results in this text go back to publication PMC3667888 (Channels, 2013).

Where a chain is given by its changes, count along the chain named.

In general, inhibition refers to the share of the control response that was lost under treatment. As a reminder, the Kd is the equilibrium constant for the complex coming apart.

As for `CCCCC/C=C\C/C=C\C/C=C\C/C=C\CCCC(=O)O` [AA, arachidonic acid], the “inhibition of peak K+ current by AA, effect of mutation” value in test [1] is listed as “preserved the strong inhibition by AA”. For the same compound, the “average shift in V1/2 in the presence of AA for the three mutant constructs” value in test [2] was “+5.7 mV”. Also, the inhibition at 10 µM in test [3] is 22%. In test [4] (10 µM AA), the “V1/2 of conductance-voltage curve with AA” value is listed as −19.1 mV and the “slope factor (k) of Boltzmann fit with AA” value came out at 8.4. The Kd in test [4] (fitted Kd for AA inhibition of peak current, Hill equation, nH = 1, +40 mV) came to 45.7 µM.
